Experiments:
[1] = Cytotoxicity against human MT4 cells expressing LTR-Luc after 3 days by luciferase assay; assay type: cell-based
Summary of the method: (§1)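 Huh7 cells stably carrying luciferase under the CMV constitutive promoter, or MT4 cells with luciferase under the HIV LTR promoter, were cultured with or without compound dilutions for 3 days at 37 °C in humidified 5% CO₂. Luciferase activity served as the measure of proliferation, giving the CC₅₀ as 50% inhibition of growth. Values are averages of at least four repeats.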

[2] = Tmax in Sprague-Dawley rat at 60 mg/kg, po; assay type: ADME, organism-based; parameters: dose 60 mg/kg, route oral; conditions: in vivo
Summary of the method: (§2)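 Male Sprague-Dawley rats, three per dose, received a single oral solution in 20% hydroxypropyl-β-cyclodextrin. EDTA blood was collected at 0.5, 1, 2, 4, 7 and 24 h, kept on ice protected from light, and spun at 4 °C within 1 h; plasma was stored at −20 °C. Parent nucleoside was quantified by LC-MS after acetonitrile precipitation (standard curve 5-2000 ng/mL). Noncompartmental analysis.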

[3] = Tmax in Sprague-Dawley rat at 10 mg/kg, po; assay type: ADME, organism-based; parameters: dose 10 mg/kg, route oral; conditions: in vivo; summary of the method: as §2
Hepatitis C virus = assay: Antiviral activity against Hepatitis C virus subtype 1b with adaptive mutations of E1202G, T1280I, K1846T […] infected in human HuH7 cells assessed as inhibition of viral replication after 3 days by luciferase assay; assay type: functional, organism-based, Hepacivirus hominis; conditions: genotype 1b, Huh-7, 72 h
Summary of the method: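 Huh7-Rep cells carrying the genotype 1b subgenomic luciferase reporter replicon (clone ET; adaptive mutations E1202G, T1280I, K1846T). 2500 cells per well were exposed to a nine-point 1/4 serial dilution of compound. Replication was read out as luciferase activity, and EC50 was derived from it. Values are averages of at least four repeats.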

[4] = AUC (0 to 7 hrs) in Sprague-Dawley rat at 60 mg/kg, po; assay type: ADME, organism-based; parameters: time < 7 hr, dose 60 mg/kg, route oral; conditions: plasma; summary of the method: as §2
[5] = Cmax in Sprague-Dawley rat at 10 mg/kg, po; assay type: ADME, organism-based; parameters: dose 10 mg/kg, route oral; conditions: in vivo; summary of the method: as §2
[6] = Cytotoxicity against human HuH7 cells expressing CMV-Luc after 3 days by luciferase assay; assay type: cell-based, Huh-7; summary of the method: as §1
[7] = AUC (0 to 7 hrs) in Sprague-Dawley rat at 10 mg/kg, po; assay type: ADME, organism-based; parameters: time < 7 hr, dose 10 mg/kg, route oral; conditions: plasma; summary of the method: as §2
[8] = Cmax in Sprague-Dawley rat at 60 mg/kg, po; assay type: ADME, organism-based; parameters: dose 60 mg/kg, route oral; conditions: in vivo; summary of the method: as §2
[9] = Cmax in Beagle dog at 75 mg/kg, po; assay type: ADME, organism-based, Canis lupus familiaris; parameters: dose 75 mg/kg, route oral; conditions: in vivo
Summary of the method: (§3)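 Single oral dose given as a solution in 20% hydroxypropyl-β-cyclodextrin to Beagle dogs, three per dose. Blood was taken on EDTA at 0.5, 1, 2, 4, 6, 8, 24 and 48 h, kept on ice away from light, and centrifuged at 4 °C within 1 h; plasma was stored at −20 °C. Analyte was protein-precipitated with acetonitrile and measured by LC-MS (LOQ ≥5.00 ng/mL). Noncompartmental parameters.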

[10] = Tmax in Sprague-Dawley rat at 90 mg/kg, po; assay type: ADME, organism-based; parameters: dose 90 mg/kg, route oral; conditions: in vivo; summary of the method: as §2
[11] = Tmax in Beagle dog at 75 mg/kg, po; assay type: ADME, organism-based, Canis lupus familiaris; parameters: dose 75 mg/kg, route oral; conditions: in vivo; summary of the method: as §3
[12] = Tmax in Beagle dog at 15 mg/kg, po; assay type: ADME, organism-based, Canis lupus familiaris; parameters: dose 15 mg/kg, route oral; conditions: in vivo; summary of the method: as §3
[13] = AUC (0 to 24 hrs) in Sprague-Dawley rat at 90 mg/kg, po; assay type: ADME, organism-based; parameters: time < 24 hr, dose 90 mg/kg, route oral; conditions: plasma; summary of the method: as §2
[14] = Cmax in Beagle dog at 15 mg/kg, po; assay type: ADME, organism-based, Canis lupus familiaris; parameters: dose 15 mg/kg, route oral; conditions: in vivo; summary of the method: as §3
[15] = Cmax in Sprague-Dawley rat at 15 mg/kg, po; assay type: ADME, organism-based; parameters: dose 15 mg/kg, route oral; conditions: in vivo; summary of the method: as §2
[16] = Cmax in Sprague-Dawley rat at 90 mg/kg, po; assay type: ADME, organism-based; parameters: dose 90 mg/kg, route oral; conditions: in vivo; summary of the method: as §2
[17] = AUC (0 to 24 hrs) in Beagle dog at 15 mg/kg, po; assay type: ADME, organism-based, Canis lupus familiaris; parameters: time < 24 hr, dose 15 mg/kg, route oral; conditions: plasma; summary of the method: as §3
[18] = AUC (0 to 24 hrs) in Beagle dog at 75 mg/kg, po; assay type: ADME, organism-based, Canis lupus familiaris; parameters: time < 24 hr, dose 75 mg/kg, route oral; conditions: plasma; summary of the method: as §3
[19] = AUC (0 to 7 hrs) in Sprague-Dawley rat at 15 mg/kg, po; assay type: ADME, organism-based; parameters: time < 7 hr, dose 15 mg/kg, route oral; conditions: plasma; summary of the method: as §2
[20] = Tmax in Sprague-Dawley rat at 15 mg/kg, po; assay type: ADME, organism-based; parameters: dose 15 mg/kg, route oral; conditions: in vivo; summary of the method: as §2

SMILES: Nc1ccn([C@@H]2O[C@H](CO)[C@@H](O)C23CC3)c(=O)n1
- CC50 at 72 h [1]: > 98.4 µM
- Tmax [2]: 1.3 h
- Tmax [3]: 60 min
- EC50 (Hepatitis C virus): 7.3 µM
- AUC(0-t) at 7 h [4]: 1640 ng·h/mL
- Cmax [5]: 85 ng/mL
- CC50 at 72 h [6]: > 98.4 µM
- AUC(0-t) at 7 h [7]: 248 ng·h/mL
- Cmax [8]: 527 ng/mL

SMILES: CC(C)C(=O)O[C@@H]1[C@@H](CO)O[C@@H](n2ccc(N)nc2=O)C12CC2
- CC50 at 72 h [1]: > 98.4 µM
- Tmax [3]: 42 min
- EC50 (Hepatitis C virus): 42.8 µM
- Cmax [5]: 184 ng/mL
- CC50 at 72 h [6]: > 98.4 µM
- AUC(0-t) at 7 h [7]: 2620 ng·h/mL

SMILES: CC(C)C(=O)OC[C@H]1O[C@@H](n2ccc(N)nc2=O)C2(CC2)[C@@H]1OC(=O)C(C)C
- Cmax [9]: 42800 ng/mL
- CC50 at 72 h [1]: > 98.4 µM
- Tmax [10]: 42 min
- Tmax [11]: 1.3 h
- Tmax [12]: 1.5 h
- AUC(0-t) at 24 h [13]: 40000 ng·h/mL
- EC50 (Hepatitis C virus): 20.3 µM
- Cmax [14]: 6300 ng/mL
- Cmax [15]: 2390 ng/mL
- Cmax [16]: 11400 ng/mL
- AUC(0-t) at 24 h [17]: 37000 ng·h/mL
- AUC(0-t) at 24 h [18]: 204 µg·h/mL
- AUC(0-t) at 7 h [19]: 7220 ng·h/mL
- Tmax [20]: 48 min
- CC50 at 72 h [6]: > 98.4 µM

SMILES: C[C@@]1(F)[C@H](O)[C@@H](CO)O[C@H]1n1ccc(N)nc1=O
- CC50 at 72 h [1]: > 98.4 µM
- EC50 (Hepatitis C virus): 1.9 µM
- CC50 at 72 h [6]: > 98.4 µM

SMILES: C[C@@]1(O)[C@H](O)[C@@H](CO)O[C@H]1n1ccc(N)nc1=O
- CC50 at 72 h [1]: > 98.4 µM
- EC50 (Hepatitis C virus): 4.6 µM
- CC50 at 72 h [6]: > 98.4 µM

SMILES: [N-]=[N+]=N[C@]1(CO)O[C@@H](n2ccc(N)nc2=O)[C@H](O)[C@@H]1O [4'-AZIDOCYTIDINE]
- CC50 at 72 h [1]: > 98.4 µM
- EC50 (Hepatitis C virus): 4.3 µM
- CC50 at 72 h [6]: > 98.4 µM
